In the library only some 2.3% were active in any assay of this set; here they are far more common.
ADAM10 inh – ADAM10 inhibition, QFRET primary screen | O14672 | recombinant ADAM10, EDANS/DABCYL FRET peptide cleavage, 3 h | 370,000 compounds, 0.62% hits | inhibition, % at 7 µM;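 active means inhibition above a per-campaign cutoff equal to the mean of compounds falling between control-based bounds plus 3 SD, cut at about 20% in these data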;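 further: 0% = DMSO wells while the 100% control is not disclosed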
Tn7 DDE FP – inhibitors of Tn7 peptide binding to human fibrin DD(E). 370,000 compounds, 0.13% hits. inhibition, % at 8.3 µM. FP displacement of FITC-Tn7 peptide from fibrin DD(E); 0% = median of compound wells per plate. AID 720508;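 active means inhibition above the mean of compounds falling within the control limits plus 3 SD of them, cut at about 14% in these data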;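 further: 0% = plate median of compound wells and 100% = 10 µM Aha-Tn7 peptide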
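system = human fibrin DD(E) protein | quantity = DD(E) 2 µM final | medium = Tris/NaCl/CaCl2 buffer, pH 7.8 | also added = labelled Tn7 tracer, 0.1 µM | compound dosing = single point at 8.3 µM | timing = compound with protein 10 min, then 3 h after probe, room temperature | signal = FP measurement | benchmarks = Aha-Tn7 high control | repeats = one replicate per compound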
PLCg1 inh – inhibitors of human phospholipase C gamma1; inhibition, % at 12.2 µM; 370,000 compounds, 0.84% hits; AID 720700; purified PLC-gamma1, fluorogenic substrate, fluorescence; in the data active means inhibition above about 9.5%
Tn6 DDE FP – inhibitors of Tn6 peptide binding to human fibrin DD(E); P02675; Fibrin DD(E) TRITC-Tn6 fluorescence polarization displacement; inhibition, % at 8.3 µM; 370,000 compounds, 0.21% hits;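 active means inhibition above a per-campaign cutoff: mean of compounds within control limits plus 3 SD, cut at about 15% in these data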;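 further: 0% = median of all compound wells on the plate and 100% = blocking peptide control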
PLCb3 inh – blocks human PLC-beta3 enzyme activity. Purified PLC-beta3, fluorogenic substrate, fluorescence. inhibition, % at 12.2 µM. 370,000 compounds, 0.18% hits; in the data active means inhibition above about 11%;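 further: 0% = median of compound wells on plate and 100% = full blocker control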
ADAM17 inh – inhibits human ADAM17; P78536; recombinant ADAM17, EDANS/DABCYL FRET peptide cleavage; inhibition, % at 6.95 µM; 370,000 compounds, 0.83% hits;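 active means inhibition above the mean of compounds lying between control limits plus 3 SD, set per campaign, cut at about 8.5% in these data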;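 further: 0% = DMSO-only wells as the low control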
Target sequence (P78536 215-824 limits assumed): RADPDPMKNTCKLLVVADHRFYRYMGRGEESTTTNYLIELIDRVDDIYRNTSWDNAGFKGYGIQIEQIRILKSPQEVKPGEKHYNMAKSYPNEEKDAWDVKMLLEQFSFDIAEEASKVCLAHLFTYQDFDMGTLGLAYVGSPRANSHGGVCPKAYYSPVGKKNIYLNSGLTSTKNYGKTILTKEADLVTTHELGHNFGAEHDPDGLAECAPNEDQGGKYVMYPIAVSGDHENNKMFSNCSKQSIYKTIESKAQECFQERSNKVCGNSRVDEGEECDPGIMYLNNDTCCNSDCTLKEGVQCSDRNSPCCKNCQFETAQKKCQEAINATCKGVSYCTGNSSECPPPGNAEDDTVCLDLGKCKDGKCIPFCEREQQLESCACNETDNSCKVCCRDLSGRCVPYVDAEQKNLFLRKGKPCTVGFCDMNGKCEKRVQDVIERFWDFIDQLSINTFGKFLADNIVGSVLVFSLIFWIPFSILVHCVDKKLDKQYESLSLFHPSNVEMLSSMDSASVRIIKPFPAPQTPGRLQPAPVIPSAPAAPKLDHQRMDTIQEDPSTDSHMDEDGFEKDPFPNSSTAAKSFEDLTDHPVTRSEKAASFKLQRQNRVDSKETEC
* = called active by the depositor; i = inactive; + = active, no number.

SMILES | ADAM10 inh | Tn7 DDE FP | PLCg1 inh | Tn6 DDE FP | PLCb3 inh | ADAM17 inh
COC(CNC(=O)c1ccc2c(c1)nc(C)n2-c1cccc(C)c1)OC | 3 | 5 | -4 | -2 | -10 | -8
CN1C(=O)OC(C)(CCc2ccccc2)C1(C)O (centres undefined) | 15 | 3 | 4 | -11 | 3 | 1
Nc1nnc(SCc2ccc(Cl)cc2)s1 | 2 | 10 | 0 | -7 | 1 | 0
COC1=CC(=O)c2c(ccc3ncnc(N)c23)C1=O | -6 | -6 | 13* | 4 | -4 | -1
Cc1cccc(Cl)c1NC(=O)N(C)c1ccccc1 | -17 | 0 | 12* | -9 | 5 | -4
COc1ccc(F)cc1-c1cc(C(=O)N2CCc3ccccc3C2)[nH]n1 | -5 | -6 | 11* | -3 | 11* | 5
CC(c1c[nH]c2ccccc12)c1c[nH]c2ccc(Br)cc12 (centres undefined) | -3 | -6 | -4 | 5 | -8 | 0
O=C(NCc1ccncc1)Nc1cccc(Cl)c1 | 10 | -4 | 8 | 9 | 9 | 3
COc1[nH]c(/N=C/c2ccccc2)c(C#N)c1C#N | -38 | 6 | -99 | 38* | -107 | -10
COc1ccc(S[C@]2(C(=O)N3CCOCC3)CC(=O)N(C(=O)c3ccccc3)[C@@H]2c2ccc(OC)cc2)cc1 | 0 | 2 | 0 | -6 | 0 | 2
Cc1csc(N=Nc2ccc(N(C)C)cc2)[n+]1[O-] | -2 | 2 | 11* | 2 | 10 | -2
CC1Cc2nc(SCC(=O)c3ccccc3)n(Cc3ccccc3)c(=O)c2S1 (centres undefined) | 20* | -7 | 3 | -2 | 7 | 3
COc1cccc(-c2cc(C(=O)Nc3ccc(N(C)C(C)=O)cc3)c3cc(Br)ccc3n2)c1 | 20* | -3 | -2 | -12 | -15 | 8
CCCC1CCC2(CC1)CCC2OC(=S)Nc1ccc(I)cc1 (centres undefined) | -1 | -2 | 1 | -2 | 0 | -6
CCN1C(=O)c2cccc3c(N)ccc(c23)C1=O | -20 | 32* | -474 | 7 | i | -7
N#CCc1ccc(OC[C@@H](O)CN2CCC(C(O)(c3ccccc3)c3ccccc3)CC2)cc1 | -2 | -4 | 1 | 4 | 2 | 0
COc1ccc(CCN(Cc2ccccn2)C(=S)Nc2ccccc2F)cc1OC | -4 | 1 | 1 | -1 | -7 | -3
O=C(CCCc1ccccc1)Nc1cccnc1Cl | 6 | -5 | 3 | -2 | 12* | 5
CC(=O)c1c(C)[nH]c(C(=O)OCC(=O)Nc2cc(Cl)ccc2[N+](=O)[O-])c1C | 9 | -7 | 11* | 2 | 10 | 7
COc1ccc(S(=O)(=O)N(C)C[C@H]2OCCCC[C@H](C)Oc3ccc(NC(=O)Nc4ccc(F)cc4)cc3C(=O)N([C@H](C)CO)C[C@H]2C)cc1 | 14 | 0 | -4 | -1 | 0 | 7
C=CC[n+]1c(-c2ccc(Cl)cc2Cl)csc1Nc1ccc(NC(C)=O)cc1 | 27* | -8 | 2 | 0 | 2 | 8
O=C1CC(c2ccc3c(c2)OCO3)C2=C(CCCC2=O)N1 (centres undefined) | 7 | -2 | 10* | 6 | 3 | 3
Cc1c(C(=O)OCC2CCCO2)[nH]c2c1C(=O)CC(c1ccc(N(C)C)cc1)C2 (centres undefined) | 21* | -5 | 0 | -9 | -2 | 4
C#CCN(C[C@@H]1[C@@H](OC(=O)NCc2ccco2)[C@@H](OC(=O)NCc2ccco2)Cn2c(=O)ccc(=O)n21)S(=O)(=O)c1ccc(C)cc1 | -8 | 7 | -3 | 11 | -6 | -4
c1ccc(SCCN2CCN(c3ccccc3)CC2)cc1 | 18 | 1 | 10* | 0 | -4 | 0
COCCC(=O)N1CCCC(CNS(=O)(=O)c2ccc(OC)cc2)C1 (centres undefined) | -7 | 1 | -2 | 0 | 3 | -2

High-throughput results from PubChem.
